Experimental data from ChEMBL document CHEMBL1139470, “Benzophenone-based farnesyltransferase inhibitors with high activity against Trypanosoma cruzi” (J Med Chem, 2005).

test system: Mus musculus; assay: Survival of BALB/c mouse infected with Trypanosoma cruzi trypomastigotes at 3.2 mg/kg/day relative to control; assay type: functional; settings: not given
Summary of the method: (§1)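 Male BALB/c mice, 60 days old, infected intraperitoneally with 500 bloodstream trypomastigotes (groups of five; untreated infected controls, six). Oral dosing (25 µL) from 30 min post-infection, five times weekly, 39 doses total (21 at 3.2 mg/kg/day). Control mice got physiological solution. Parasitemia checked by tail-blood microscopy twice weekly. Survival recorded to day 115 pi.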

N[C@H](Cc1ccccc1)C(=O)Nc1ccc(NC(=O)/C=C/c2ccc(-c3ccc([N+](=O)[O-])cc3)o2)cc1C(=O)c1ccccc1 showed a survival at 3.2 mg/kg/day of 0%.

test system: Vero; assay: Effect on Vero cell morphology at 100 uM; assay type: functional, cell-based; settings: Chlorocebus sabaeus
Summary of the method: (§2)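 Vero cells cultured in RPMI 1640 with 5% heat-inactivated FBS. 10^4 cells/well were incubated with compound at 37 °C, 5% CO2, in triplicate per concentration. DMSO was the diluent at a final 1/1000, and DMSO-only wells served as control. Toxicity was judged by cell morphology and confluent growth.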

In the case of N[C@H](Cc1ccccc1)C(=O)Nc1ccc(NC(=O)/C=C/c2ccc(-c3ccc([N+](=O)[O-])cc3)o2)cc1C(=O)c1ccccc1, the Activity is reported as “Non-toxic”.
For CCCN1CCN(C(C(=O)Nc2ccc(NC(=O)/C=C/c3ccc(-c4ccc([N+](=O)[O-])cc4)o3)cc2C(=O)c2ccccc2)c2ccccc2)CC1 (centres undefined), the Activity was “Non-toxic”.

test system: Mus musculus; assay: Survival of BALB/c mouse infected with Trypanosoma cruzi trypomastigotes at 6.4 mg/kg/day relative to control; assay type: functional; settings: not given; summary of the method: as §1

With N[C@H](Cc1ccccc1)C(=O)Nc1ccc(NC(=O)/C=C/c2ccc(-c3ccc([N+](=O)[O-])cc3)o2)cc1C(=O)c1ccccc1 the survival at 6.4 mg/kg/day was 80%.

target: not listed separately; assay: Inhibition of Saccharomyces cerevisiae FTase; settings: not given

Point of comparison: CC(C)(C)OC(=O)NC(C(=O)Nc1ccc(NC(=O)/C=C/c2ccc(-c3ccc([N+](=O)[O-])cc3)o2)cc1C(=O)c1ccccc1)c1ccc(C(F)(F)F)cc1 (centres undefined), IC50 8 nM. Against it:
- N[C@@H](C(=O)Nc1ccc(NC(=O)/C=C/c2ccc(-c3ccc([N+](=O)[O-])cc3)o2)cc1C(=O)c1ccccc1)c1ccccc1 — the same, 8 nM
- CC[C@H](C)[C@H](N)C(=O)Nc1ccc(NC(=O)/C=C/c2ccc(-c3ccc([N+](=O)[O-])cc3)o2)cc1C(=O)c1ccccc1 — 19-fold higher, 150 nM
- CC(C)C[C@@H](N)C(=O)Nc1ccc(NC(=O)/C=C/c2ccc(-c3ccc([N+](=O)[O-])cc3)o2)cc1C(=O)c1ccccc1 — 62-fold higher, 500 nM
- CN1CCN(C(C(=O)Nc2ccc(NC(=O)/C=C/c3ccc(-c4ccc([N+](=O)[O-])cc4)o3)cc2C(=O)c2ccccc2)c2ccc(Cl)cc2)CC1 (centres undefined) — 16-fold higher, 125 nM
- O=C(/C=C/c1ccc(-c2ccc([N+](=O)[O-])cc2)o1)Nc1ccc(NC(=O)C(c2ccccc2)N2CCN(CCO)CC2)c(C(=O)c2ccccc2)c1 (centres undefined) — 54-fold higher, 430 nM
- O=C(/C=C/c1ccc(-c2ccc([N+](=O)[O-])cc2)o1)Nc1ccc(NC(=O)C(c2ccccc2)N2CCCCC2)c(C(=O)c2ccccc2)c1 (centres undefined) — 57-fold higher, 455 nM
- Cc1ccc(CC(=O)Nc2ccc(NC(=O)/C=C/c3ccc(-c4ccc([N+](=O)[O-])cc4)o3)cc2C(=O)c2ccccc2)cc1 — 4.4-fold higher, 35 nM
- CC(C)NC(=O)CN1CCN(C(C(=O)Nc2ccc(NC(=O)/C=C/c3ccc(-c4ccc([N+](=O)[O-])cc4)o3)cc2C(=O)c2ccccc2)c2ccccc2)CC1 (centres undefined) — 42-fold higher, 340 nM
- CCN1CCN(C(C(=O)Nc2ccc(NC(=O)/C=C/c3ccc(-c4ccc([N+](=O)[O-])cc4)o3)cc2C(=O)c2ccccc2)c2ccccc2)CC1 (centres undefined) — higher, > 10000 nM
- NC(C(=O)Nc1ccc(NC(=O)/C=C/c2ccc(-c3ccc([N+](=O)[O-])cc3)o2)cc1C(=O)c1ccccc1)c1ccc(F)cc1 (centres undefined) — 3.1-fold higher, 25 nM
- O=C(/C=C/c1ccc(-c2ccc([N+](=O)[O-])cc2)o1)Nc1ccc(NC(=O)C(c2ccccc2)N2CCN(Cc3ccccc3)CC2)c(C(=O)c2ccccc2)c1 (centres undefined) — 82-fold higher, 660 nM
- N[C@@H](Cc1c[nH]c2ccccc12)C(=O)Nc1ccc(NC(=O)/C=C/c2ccc(-c3ccc([N+](=O)[O-])cc3)o2)cc1C(=O)c1ccccc1 — 72-fold higher, 580 nM
- O=C(/C=C/c1ccc(-c2ccc([N+](=O)[O-])cc2)o1)Nc1ccc(NC(=O)C(c2ccccc2)N2CCOCC2)c(C(=O)c2ccccc2)c1 (centres undefined) — 82-fold higher, 660 nM
- N[C@H](Cc1ccccc1)C(=O)Nc1ccc(NC(=O)/C=C/c2ccc(-c3ccc([N+](=O)[O-])cc3)o2)cc1C(=O)c1ccccc1 — 14-fold higher, 116 nM
- CCCN1CCN(C(C(=O)Nc2ccc(NC(=O)/C=C/c3ccc(-c4ccc([N+](=O)[O-])cc4)o3)cc2C(=O)c2ccccc2)c2ccccc2)CC1 (centres undefined) — 16-fold higher, 125 nM

test system: not listed separately; assay: Cytotoxicity against HeLa cells after 72 hrs; assay type: cell-based; settings: human
Summary of the method: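 HeLa cells grown in RPMI 1640 with 10% heat-inactivated FBS and gentamicin, then harvested in log phase by trypsinization. About 10 000 cells/well were preincubated 48 h before compound addition (10 mM DMSO stock diluted 1:200 in medium). Cells were exposed 72 h at 37 °C, 5% CO2, fixed with glutaraldehyde and stained with methylene blue. Stain was eluted with HCl and OD read at 660 nm to give CC50.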

Point of comparison: O=C(/C=C/c1ccc(-c2ccc([N+](=O)[O-])cc2)o1)Nc1ccc(NC(=O)C(c2ccccc2)N2CCN(CCO)CC2)c(C(=O)c2ccccc2)c1 (centres undefined), CC50 at 72 h 71000 nM. Against it:
- N[C@@H](C(=O)Nc1ccc(NC(=O)/C=C/c2ccc(-c3ccc([N+](=O)[O-])cc3)o2)cc1C(=O)c1ccccc1)c1ccccc1 — higher, > 80000 nM
- CC[C@H](C)[C@H](N)C(=O)Nc1ccc(NC(=O)/C=C/c2ccc(-c3ccc([N+](=O)[O-])cc3)o2)cc1C(=O)c1ccccc1 — higher, > 83000 nM
- CC(C)C[C@@H](N)C(=O)Nc1ccc(NC(=O)/C=C/c2ccc(-c3ccc([N+](=O)[O-])cc3)o2)cc1C(=O)c1ccccc1 — within 1.5-fold, 47800 nM
- CN1CCN(C(C(=O)Nc2ccc(NC(=O)/C=C/c3ccc(-c4ccc([N+](=O)[O-])cc4)o3)cc2C(=O)c2ccccc2)c2ccc(Cl)cc2)CC1 (centres undefined) — 1.8-fold lower, 38600 nM
- Cc1ccc(CC(=O)Nc2ccc(NC(=O)/C=C/c3ccc(-c4ccc([N+](=O)[O-])cc4)o3)cc2C(=O)c2ccccc2)cc1 — higher, > 85000 nM
- NC(C(=O)Nc1ccc(NC(=O)/C=C/c2ccc(-c3ccc([N+](=O)[O-])cc3)o2)cc1C(=O)c1ccccc1)c1ccc(F)cc1 (centres undefined) — higher, > 78000 nM
- O=C(/C=C/c1ccc(-c2ccc([N+](=O)[O-])cc2)o1)Nc1ccc(NC(=O)C(c2ccccc2)N2CCOCC2)c(C(=O)c2ccccc2)c1 (centres undefined) — higher, > 76000 nM
- N[C@H](Cc1ccccc1)C(=O)Nc1ccc(NC(=O)/C=C/c2ccc(-c3ccc([N+](=O)[O-])cc3)o2)cc1C(=O)c1ccccc1 — higher, > 78000 nM
- CCCN1CCN(C(C(=O)Nc2ccc(NC(=O)/C=C/c3ccc(-c4ccc([N+](=O)[O-])cc4)o3)cc2C(=O)c2ccccc2)c2ccccc2)CC1 (centres undefined) — within 1.5-fold, 68000 nM

test system: Trypanosoma cruzi; assay: Inhibition of Trypanosoma cruzi Tulahuen in BALB/c mouse blood; assay type: functional; settings: not given
Summary of the method: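 Trypomastigote lysis assay: mouse blood (from infected BALB/c, cardiac puncture) holding 5 × 10^4 bloodstream trypomastigotes per well, compound added from 10 mM DMSO stock diluted in BHI; DMSO controls (final 1/1000). 24 h at 4 °C, then microscopic counting at 400×. Triplicates, experiments repeated 3–4 times; lysis relative to control; LC50 = minimal concentration lysing 50%.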

Point of comparison: O=C(/C=C/c1ccc(-c2ccc([N+](=O)[O-])cc2)o1)Nc1ccc(NC(=O)C(c2ccccc2)N2CCN(Cc3ccccc3)CC2)c(C(=O)c2ccccc2)c1 (centres undefined), LC50 50000 nM. Against it:
- N[C@@H](C(=O)Nc1ccc(NC(=O)/C=C/c2ccc(-c3ccc([N+](=O)[O-])cc3)o2)cc1C(=O)c1ccccc1)c1ccccc1 — higher, > 50000 nM
- CC[C@H](C)[C@H](N)C(=O)Nc1ccc(NC(=O)/C=C/c2ccc(-c3ccc([N+](=O)[O-])cc3)o2)cc1C(=O)c1ccccc1 — 500-fold lower, 100 nM
- CC(C)C[C@@H](N)C(=O)Nc1ccc(NC(=O)/C=C/c2ccc(-c3ccc([N+](=O)[O-])cc3)o2)cc1C(=O)c1ccccc1 — 500-fold lower, 100 nM
- CN1CCN(C(C(=O)Nc2ccc(NC(=O)/C=C/c3ccc(-c4ccc([N+](=O)[O-])cc4)o3)cc2C(=O)c2ccccc2)c2ccc(Cl)cc2)CC1 (centres undefined) — 5-fold lower, 10000 nM
- O=C(/C=C/c1ccc(-c2ccc([N+](=O)[O-])cc2)o1)Nc1ccc(NC(=O)C(c2ccccc2)N2CCN(CCO)CC2)c(C(=O)c2ccccc2)c1 (centres undefined) — 5-fold lower, 10000 nM
- O=C(/C=C/c1ccc(-c2ccc([N+](=O)[O-])cc2)o1)Nc1ccc(NC(=O)C(c2ccccc2)N2CCCCC2)c(C(=O)c2ccccc2)c1 (centres undefined) — the same, 50000 nM
- Cc1ccc(CC(=O)Nc2ccc(NC(=O)/C=C/c3ccc(-c4ccc([N+](=O)[O-])cc4)o3)cc2C(=O)c2ccccc2)cc1 — higher, > 100000 nM
- CC(C)(C)OC(=O)NC(C(=O)Nc1ccc(NC(=O)/C=C/c2ccc(-c3ccc([N+](=O)[O-])cc3)o2)cc1C(=O)c1ccccc1)c1ccc(C(F)(F)F)cc1 (centres undefined) — the same, 50000 nM
- CC(C)NC(=O)CN1CCN(C(C(=O)Nc2ccc(NC(=O)/C=C/c3ccc(-c4ccc([N+](=O)[O-])cc4)o3)cc2C(=O)c2ccccc2)c2ccccc2)CC1 (centres undefined) — higher, > 50000 nM
- CCN1CCN(C(C(=O)Nc2ccc(NC(=O)/C=C/c3ccc(-c4ccc([N+](=O)[O-])cc4)o3)cc2C(=O)c2ccccc2)c2ccccc2)CC1 (centres undefined) — higher, > 50000 nM
- NC(C(=O)Nc1ccc(NC(=O)/C=C/c2ccc(-c3ccc([N+](=O)[O-])cc3)o2)cc1C(=O)c1ccccc1)c1ccc(F)cc1 (centres undefined) — the same, 50000 nM
- N[C@@H](Cc1c[nH]c2ccccc12)C(=O)Nc1ccc(NC(=O)/C=C/c2ccc(-c3ccc([N+](=O)[O-])cc3)o2)cc1C(=O)c1ccccc1 — 5-fold lower, 10000 nM
- O=C(/C=C/c1ccc(-c2ccc([N+](=O)[O-])cc2)o1)Nc1ccc(NC(=O)C(c2ccccc2)N2CCOCC2)c(C(=O)c2ccccc2)c1 (centres undefined) — the same, 50000 nM
- N[C@H](Cc1ccccc1)C(=O)Nc1ccc(NC(=O)/C=C/c2ccc(-c3ccc([N+](=O)[O-])cc3)o2)cc1C(=O)c1ccccc1 — 50000-fold lower, 1 nM
- CCCN1CCN(C(C(=O)Nc2ccc(NC(=O)/C=C/c3ccc(-c4ccc([N+](=O)[O-])cc4)o3)cc2C(=O)c2ccccc2)c2ccccc2)CC1 (centres undefined) — 5000-fold lower, 10 nM

test system: Mus musculus; assay: Survival of BALB/c mouse infected with Trypanosoma cruzi trypomastigotes at 7 mg/kg/day relative to control; assay type: functional; settings: not given; summary of the method: as §1

Work on CCCN1CCN(C(C(=O)Nc2ccc(NC(=O)/C=C/c3ccc(-c4ccc([N+](=O)[O-])cc4)o3)cc2C(=O)c2ccccc2)c2ccccc2)CC1 (centres undefined) yielded a survival at 7 mg/kg/day of 60%.

test system: Vero; assay: Cytotoxicity against Vero cells at 100 uM; assay type: cell-based; settings: chlorocebus sabaeus; summary of the method: as §2

For N[C@H](Cc1ccccc1)C(=O)Nc1ccc(NC(=O)/C=C/c2ccc(-c3ccc([N+](=O)[O-])cc3)o2)cc1C(=O)c1ccccc1, the Activity was “Non-toxic”.
In the case of CCCN1CCN(C(C(=O)Nc2ccc(NC(=O)/C=C/c3ccc(-c4ccc([N+](=O)[O-])cc4)o3)cc2C(=O)c2ccccc2)c2ccccc2)CC1 (centres undefined), the Activity is reported as “Non-toxic”.
